Hits are enriched below; roughly 2.5% of the tested compounds scored in any of these assays.
Diaphorase act – activates diaphorase or chemically reduces, flagging diaphorase assay artifacts; actives 0.005% (n = 190,000); AID 1229; activation factor at 20 µM; Diaphorase/resazurin coupled assay, resorufin fluorescence, 16 min; hits give high values; 1 = vehicle wells, 0 = NADH-free wells;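 active = diaphorase activity raised at least twofold by the compound at 20 µM; inactive = activation factor below 2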
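Material: bacterial diaphorase enzyme (C. kluyveri); amount: enzyme 0.07 U/mL final; reagent: NADH substrate 0.114 mM plus resazurin dye 0.1 mM, final; doses: single compound dose of 20 µM, 1% DMSO final; timing: 16 min enzyme reaction, ambient temperature; measured by: fluorescence of resorufin, 544 nm excitation, 590 nm emission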
FLuc inhib CS – counter-screen for luciferase assay inhibitors: firefly luciferase inhibition | P08659 | ATPLite firefly luciferase biochemical luminescence, 10 min | actives 1.5% (n = 200,000) | inhibition, % at 10 µM;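 active = inhibition above about 50% when tested at 10 µM, limit read from the data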
PMI act hi M6P – increases human PMI activity with near-saturating mannose 6-phosphate; coupled PMI enzyme assay, resazurin fluorescence, 20 min; hits give high values; 1 = untreated enzyme, 0 = substrate-free blank; activation factor at 20 µM; actives 0.34% (n = 190,000);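 active = activation factor of 2 or more at 20 µM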
Target sequence (P34949 whole entry, looked up): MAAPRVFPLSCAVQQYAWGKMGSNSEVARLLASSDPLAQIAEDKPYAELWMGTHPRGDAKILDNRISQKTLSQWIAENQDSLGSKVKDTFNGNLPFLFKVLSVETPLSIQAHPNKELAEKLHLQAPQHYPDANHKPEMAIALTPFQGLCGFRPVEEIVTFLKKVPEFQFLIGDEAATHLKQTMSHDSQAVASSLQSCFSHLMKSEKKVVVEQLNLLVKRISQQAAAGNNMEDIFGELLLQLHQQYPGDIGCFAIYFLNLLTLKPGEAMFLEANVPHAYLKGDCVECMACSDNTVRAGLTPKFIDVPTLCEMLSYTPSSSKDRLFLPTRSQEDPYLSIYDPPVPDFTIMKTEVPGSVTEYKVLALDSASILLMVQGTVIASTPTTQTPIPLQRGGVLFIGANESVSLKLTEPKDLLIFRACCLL
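Test system: human phosphomannose isomerase with PGI, G6PDH, diaphorase coupling enzymes / Doses: 20 µM compound, 1% DMSO / Times: enzyme reaction with compound 20 min at room temperature / Measured by: Diaphorase-driven resazurin-to-resorufin fluorescence, excitation 544, emission 590 nm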
Diaph inh CS – inhibits diaphorase or chemically oxidizes, flagging diaphorase assay artifacts; diaphorase resazurin-to-resorufin fluorescence, NADH, 16 min; bacterial (C. kluyveri) enzyme, not human; inhibition, % at 20 µM; actives 0.69% (n = 190,000); AID 1217;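 active = primary screen inhibition at 20 µM above a set limit, cut at about 50% in these data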;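 also: plate controls were DMSO with full reaction for no effect and wells lacking NADH for full effect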
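System: Diaphorase enzyme from Clostridium kluyveri | Amount: Enzyme working solution with 0.14 U/mL diaphorase | Benchmarks: No-NADH positive control and DMSO neutral control | Signal: Fluorescence of resorufin formed from resazurin, Ex 544/Em 590 nm | Schedule: 16-min room-temperature incubation before reading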
FLuc act counter – firefly luciferase counter-screen for stimulation assays. ATPlite luciferase biochemical, luminescence, 10 min; 0 = ATP-free wells, 1 = DMSO control. activation factor at 10 µM. 200,000 tested, under 10 active. AID 1027;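 active = luciferase activation factor, scaled between plate controls, of at least 2 with compound at 10 µM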
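Assay system – cell-free luciferase reagent · Medium – PBS-based ATP solution · Dosing – test compounds dosed from 2 mM stocks in 100% DMSO · Timing – 10 min, room temperature · Technique – light output (luminescence) · Measure – luminescence gain marking luciferase activators · Controls – No-ATP low control, compound-free enzyme-plus-ATP high control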
PMI activator – increases human mannose-6-phosphate isomerase activity. P34949. purified human PMI, coupled resazurin fluorescence, 20 min; hits give high values; 1 = vehicle control, 0 substrate-free wells. activation factor at 20 µM. actives 0.005% (n = 190,000);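 active = activation factor of 2 or more at 20 µM, relative to plate controls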
An asterisk follows results filed as active.

SMILES	Diaphorase act	FLuc inhib CS	PMI act hi M6P	Diaph inh CS	FLuc act counter	PMI activator
O=C(O)c1ccc(C=C(c2nc3ccccc3s2)c2nc3ccccc3s2)cc1	0.6	4	0.9	39	1	1
Nc1[nH]ncc1-c1ccc(F)cc1	0.9	-1	1	6	1	1
O=C(/C=C/c1ccccc1Cl)Nc1cccc(S(=O)(=O)NC2=NCCCCC2)c1	0.7	71*	0.8	32	0.3	0.9
N#Cc1c2c(c(-c3ccccc3Cl)[nH]c1=S)CCCC2	0.8	-4	2.4*	19	1	1.6
O=c1c(=NNc2ccccc2Cl)c(=O)c2ccccc12	0.9	80*	0.9	6	0.2	1
Cc1cc(C)c2nc(NNC(=O)c3ccc(S(=O)(=O)N4CCc5ccccc5C4)cc3)sc2c1	0.9	-3	1.1	7	1	1.1
O=C(Nc1sc2c(c1C(=O)O)CCCCC2)c1cccs1	0.8	84*	1	17	0.2	1
Clc1ccc(Cn2cccn2)cn1	0.7	-3	0.9	29	1	0.9
COc1ccc(-c2csc(C)n2)cc1OC	0.9	-3	1.1	8	1	1.1
O=C(/C=C/Nc1ccccc1)c1ccccc1	1	92*	1	2	0.1	1
CC1(C)Cc2c(sc(NC(=S)NC(=O)c3ccccc3)c2C(=O)O)CO1	0.2	-2	0.9	78*	1	0.9
CCOC(=O)c1sc2nc(C(C)C)c3c(c2c1N)CCC3	0.6	-7	1.1	42	1.1	1
COC(=O)c1ccc(-c2nc3ccccc3[nH]2)cc1	0.8	91*	0.9	16	0.1	1
Oc1ccccc1/C=N/Nc1nccnc1Cl	0.8	27	1	23	0.7	0.9
COC(=O)c1ccccc1C(=O)c1ccc2c(c1)NC(=O)CO2	0.9	-6	1	6	1.1	1.1
O=C(Nc1ccc2c(c1)nc1n2CCSC1)c1ccco1	0.9	87*	0.7	7	0.1	0.9
CCOc1ccc(N=Cc2c(O)c3ccccc3oc2=O)cc1	1	78*	0.9	4	0.2	1.1
NC(=O)Cn1nc([N+](=O)[O-])nc1Oc1ccccc1C(=O)N1CCOCC1	0.9	-5	1	8	1.1	1.1
CCCN(CCC)C(=O)CSc1nc2n[nH]c(C)c2c(=N)n1-c1ccc(OC)cc1	1	-2	1	4	1	0.9
CSc1nc(SCCO)c2sc3nc(-c4ccco4)c4c(c3c2n1)CC(C)(C)OC4	0.8	-2	1.4	18	1	1.2
CCN(CC)c1ccc2cc(-c3nc4ccccc4[nH]3)c(=O)oc2c1	0.8	96*	0.9	20	0	0.9
O=C(COC(=O)c1ccncc1)Nc1cc(Cl)c(Cl)cc1Cl	0.9	0	1	12	1	0.9
O=C(CCc1ccccc1)Nc1cc(Cl)ccc1O	0.9	-4	1	12	1	0.9
C=CCn1c(SCC(=O)N2N=C(c3ccco3)CC2c2ccco2)nnc1-c1ccncc1 (configuration not stated)	0.3	-10	0.5	74*	1.1	0.4
CN=c1scc(-c2ccc(F)cc2)n1/N=C/c1ccc(O)c(O)c1	0.5	90*	0.8	50*	0.1	0.5
CC(C)(C)CC(C)(C)NC(=S)N1CCN(Cc2ccc3c(c2)OCO3)CC1	1	-8	1.1	-2	1.1	1.1
O=C(/C=C\Nc1ccc(Br)cc1)c1cccnc1	0.9	84*	1	9	0.2	1
